The values that follow come from ChEMBL document CHEMBL4706489, “Hydrogen sulfide releasing oridonin derivatives induce apoptosis through extrinsic and intrinsic pathways” (Eur J Med Chem, 2020).

For assay [1], the system named is K562. The assay can be described thus: Induction of cell cycle arrest in human K562 cells assessed as accumulation at G1 phase at 0.5 uM after 48 hrs by propidium iodide staining based flow cytometric analysis (reference value: 43.24 to 43.37%). Type of assay: functional. A general note: Flow cytometry measures light scatter and fluorescence of single cells or particles in a stream.

For assay [2], the system named is K562. The assay is described as follows: Induction of cell cycle arrest in human K562 cells assessed as accumulation at S phase at 0.5 uM after 48 hrs by propidium iodide staining based flow cytometric analysis (reference value: 44.73 to 45.96%). In kind it is functional.
The subject of assay [3] is K562. The assay is described as follows: Induction of cell cycle arrest in human K562 cells assessed as accumulation at G2 phase at 0.5 uM after 48 hrs by propidium iodide staining based flow cytometric analysis (reference value: 10.96 to 12.03%). Type of assay: functional.
The subject of assay [4] is K562. The assay is described as follows: Induction of cell cycle arrest in human K562 cells assessed as accumulation at G1 phase at 1 uM after 48 hrs by propidium iodide staining based flow cytometric analysis (reference value: 43.24 to 43.37%). In kind it is functional.
The test system of assay [5] is K562. The assay is described as follows: Induction of cell cycle arrest in human K562 cells assessed as accumulation at S phase at 1 uM after 48 hrs by propidium iodide staining based flow cytometric analysis (reference value: 44.73 to 45.96%). In kind it is functional.
In assay [6] the test system is K562. The assay can be described thus: Induction of cell cycle arrest in human K562 cells assessed as accumulation at G2 phase at 1 uM after 48 hrs by propidium iodide staining based flow cytometric analysis (reference value: 10.96 to 12.03%). In kind it is functional.
In assay [7] the test system is K562. The assay can be described thus: Induction of cell cycle arrest in human K562 cells assessed as accumulation at G1 phase at 2 uM after 48 hrs by propidium iodide staining based flow cytometric analysis (reference value: 43.24 to 43.37%). In kind it is functional.
Assay [8] relates to K562. The assay is described as follows: Induction of cell cycle arrest in human K562 cells assessed as accumulation at S phase at 2 uM after 48 hrs by propidium iodide staining based flow cytometric analysis (reference value: 44.73 to 45.96%). Type of assay: functional.
Assay [9] concerns K562. The assay can be described thus: Induction of cell cycle arrest in human K562 cells assessed as accumulation at G2 phase at 2 uM after 48 hrs by propidium iodide staining based flow cytometric analysis (reference value: 10.96 to 12.03%). Type of assay: functional.
The subject of assay [10] is HepG2. The assay is described as follows: Induction of cell cycle arrest in human HepG2 cells assessed as accumulation at G1 phase at 0.5 uM after 48 hrs by propidium iodide staining based flow cytometric analysis (reference value: 49.46 to 50.3%). In kind it is functional. An outline of the steps: (§1)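 HepG2 cells were treated with 0, 0.50, 1.0 or 2.0 test agent for 48 h. Cells were washed in cold PBS and fixed in 70% ethanol at −20 °C overnight. DNA-content distribution was measured by flow cytometry. Mean ± SD, three independent experiments.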

Assay [11] concerns HepG2. The assay is described as follows: Induction of cell cycle arrest in human HepG2 cells assessed as accumulation at S phase at 0.5 uM after 48 hrs by propidium iodide staining based flow cytometric analysis (reference value: 33.22 to 33.58%). In kind it is functional.
Assay [12] relates to HepG2. The assay can be described thus: Induction of cell cycle arrest in human HepG2 cells assessed as accumulation at G2 phase at 0.5 uM after 48 hrs by propidium iodide staining based flow cytometric analysis (reference value: 16.48 to 16.97%). In kind it is functional. A digest of the protocol:
as §1

The test system of assay [13] is HepG2. The assay is described as follows: Induction of cell cycle arrest in human HepG2 cells assessed as accumulation at G1 phase at 1 uM after 48 hrs by propidium iodide staining based flow cytometric analysis (reference value: 49.46 to 50.3%). In kind it is functional. An outline of the steps: as §1
Assay [14] has as its system HepG2. The assay is described as follows: Induction of cell cycle arrest in human HepG2 cells assessed as accumulation at S phase at 1 uM after 48 hrs by propidium iodide staining based flow cytometric analysis (reference value: 33.22 to 33.58%). In kind it is functional.
In assay [15] the test system is HepG2. The assay can be described thus: Induction of cell cycle arrest in human HepG2 cells assessed as accumulation at G2 phase at 1 uM after 48 hrs by propidium iodide staining based flow cytometric analysis (reference value: 16.48 to 16.97%). Type of assay: functional. An outline of the steps:
as §1

Assay [16] concerns HepG2. The assay can be described thus: Induction of cell cycle arrest in human HepG2 cells assessed as accumulation at G1 phase at 2 uM after 48 hrs by propidium iodide staining based flow cytometric analysis (reference value: 49.46 to 50.3%). In kind it is functional. An outline of the steps: as §1
The test system of assay [17] is HepG2. The assay is described as follows: Induction of cell cycle arrest in human HepG2 cells assessed as accumulation at S phase at 2 uM after 48 hrs by propidium iodide staining based flow cytometric analysis (reference value: 33.22 to 33.58%). In kind it is functional.
Assay [18] concerns HepG2. The assay can be described thus: Induction of cell cycle arrest in human HepG2 cells assessed as accumulation at G2 phase at 2 uM after 48 hrs by propidium iodide staining based flow cytometric analysis (reference value: 16.48 to 16.97%). Type of assay: functional.
Another assay relates to L02. The assay can be described thus: Cytotoxicity against human L02 cells assessed as cell viability after 72 hrs by MTT assay. To be noted: L02, 72 h. On the technique in general: Tetrazolium dyes change colour on reduction, which living cells bring about.
Assay [19] can be described thus: Cytotoxicity against human PBMC cells assessed as cell viability after 72 hrs by MTT assay.
Another assay relates to B16. The assay can be described thus: Antiproliferative activity against mouse B16 cells assessed as reduction in cell viability after 72 hrs by MTT assay. To be noted: B16, 72 h.
A further assay has as its system MCF7. The assay can be described thus: Antiproliferative activity against human MCF7 cells assessed as reduction in cell viability after 72 hrs by MTT assay. To be noted: MCF7, 72 h.
Assay [20] concerns HepG2. The assay is described as follows: Antiproliferative activity against human HepG2 cells assessed as reduction in cell viability after 72 hrs by MTT assay. To be noted: HepG2, 72 h.
The test system of another assay is HCT-116. The assay can be described thus: Antiproliferative activity against human HCT-116 cells assessed as reduction in cell viability after 72 hrs by MTT assay. To be noted: HCT-116, 72 h.

Take `C=C1C(=O)[C@]23[C@H](O)[C@H]1CC[C@H]2[C@@]12CO[C@]3(O)[C@@H](O)[C@@H]1C(C)(C)CC[C@@H]2O` [ORIDONIN]: the Activity in the assay with K562 [1] came to 46.09%; in the assay with K562 [2], 44.1%; with K562 [3], 9.81%; with K562 [4], 55.67%; with K562 [5], 38.54%; with K562 [6], 5.79%. Besides, the Activity in the assay with K562 [7] is 60.6%; with K562 [8] it was 32.78%; with K562 [9] it was 6.62%; with HepG2 [10], 57.11%; in the assay with HepG2 [11], 29.64%; in the assay with HepG2 [12] it was 13.25%. The Activity in the assay on HepG2 [13] came out at 61.88%; in the assay on HepG2 [14] it was 27.54%; in the assay on HepG2 [15], 10.54%; in the assay with HepG2 [16], 68%; with HepG2 [17], 26.2%; in the assay with HepG2 [18], 5.8%. Further, the concentration for half-maximal inhibition (IC50) with L02 was 21.6 µM; in [19], above 50 µM; in the assay with B16 it was 24.9 µM; in the assay on MCF7 it was 13.8 µM; in the assay on HepG2 [20], 8.95 µM; in the assay on HCT-116, 11.7 µM.

As usually defined, the IC50 is the concentration needed to halve the response being measured.
